ChEMBL document CHEMBL3864147, “Antioxidant and anti-inflammatory neolignans from the seeds of hawthorn” (Bioorg Med Chem Lett, 2016)

What was measured:
[1] = Antioxidant activity assessed as DPPH radical scavenging activity incubated in dark for 30 mins; type: functional
In short: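 Samples (0.4 mM stock, 5–40 µL series) and DPPH (2 mM stock, 20 µL) in ethanol, made to 200 µL with ethanol; incubated 30 min in dark at 37 °C; absorbance at 517 nm. Ethanol replaced sample as blank.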

[2] = Antioxidant activity assessed as ABTS radical scavenging activity after 30 mins; type: functional
In short: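 ABTS radical generated by 7 mM ABTS plus 2.4 mM potassium persulfate, 12 h dark at room temperature, diluted in ethanol to OD 0.700 at 734 nm. Samples at several concentrations mixed with ABTS+ solution, 30 min at 37 °C, read at 734 nm; ethanol blank; percent scavenging calculated relative to blank.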

[3] = Antioxidant activity assessed as ferric ion reducing activity by measuring Fe2+ levels using fe3+-TPTZ at 375 ug/ml after 30 mins by FRAP assay; type: functional
In short: (§1)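 FRAP reagent: 300 mM acetate buffer pH 3.6, 10 mM TPTZ in 40 mM HCl, 20 mM FeCl3. Sample (3000, 1500, 750, 375 µg/mL solutions) mixed with reagent, 30 min at 37 °C, absorbance 593 nm. Values expressed as µM Fe2+ from FeSO4 calibration curve (5–450 µM).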

[4] = Antioxidant activity assessed as ferric ion reducing activity by measuring Fe2+ levels using fe3+-TPTZ at 750 ug/ml after 30 mins by FRAP assay; type: functional; in short: as §1
[5] = Antioxidant activity assessed as ferric ion reducing activity by measuring Fe2+ levels using fe3+-TPTZ at 1500 ug/ml after 30 mins by FRAP assay; type: functional; in short: as §1
[6] = Antioxidant activity assessed as ferric ion reducing activity by measuring Fe2+ levels using fe3+-TPTZ at 3000 ug/ml after 30 mins by FRAP assay; type: functional; in short: as §1
[7] = Antiinflammatory activity in mouse RAW264.7 cells assessed as inhibition of LPS-induced nitric oxide production after 24 hrs by Griess assay; type: functional, cell-based; details: RAW264.7, 24 h
In short: (§2)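 RAW264.7 cells (5 × 10^5/mL) pre-treated with samples at 100, 50, 10 or 1 µM, then LPS (100 ng/mL) for 24 h. Nitrite in medium measured by mixing with equal volume Griess reagent (1% sulfanilamide in 5% H3PO4, 0.1% N-naphthyl-ethylenediamine), 10 min at 37 °C, absorbance 540 nm; quantified against NaNO2 standard curve; minocycline as positive control.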

[8] = Antiinflammatory activity in mouse RAW264.7 cells assessed as inhibition of LPS-induced TNFalpha production after 24 hrs by ELISA; type: functional, cell-based; details: RAW264.7, 24 h
In short: (§3)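 RAW264.7 cells plated at 5 × 10^5/mL, pre-treated with samples at 100, 50, 10 or 1 µM, then stimulated with LPS (100 ng/mL) for 24 h. TNF-α in the medium measured by ELISA kit per manufacturer's instructions and quantified from a standard curve; silybin as positive control.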

Mus musculus = organism: Mus musculus; assay: Cytotoxicity against mouse RAW264.7 cells assessed as effect on cell viability at 100 uM preincubated for 1 hr followed by LPS stimulation measured after 24 hrs by MTT assay; type: toxicity, cell-based; details: raw264.7, 24 h
In short: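 RAW264.7 cells in DMEM with 10% FBS and penicillin/streptomycin at 37 °C, 5% CO2, seeded 5 × 10^5 cells/well; treated with samples (100 µM) 1 h, then LPS (100 ng/mL) 24 h. MTT (0.25 mg/mL) added for 4 h; formazan read at 540 nm; untreated cells as control.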

[9] = Antiinflammatory activity in mouse RAW264.7 cells assessed as inhibition of LPS-induced nitric oxide production at 1 uM after 24 hrs by Griess assay relative to control; type: functional; details: RAW264.7, 24 h; in short: as §2
[10] = Antiinflammatory activity in mouse RAW264.7 cells assessed as inhibition of LPS-induced nitric oxide production at 10 uM after 24 hrs by Griess assay relative to control; type: functional; details: RAW264.7, 24 h; in short: as §2
[11] = Antiinflammatory activity in mouse RAW264.7 cells assessed as inhibition of LPS-induced nitric oxide production at 50 uM after 24 hrs by Griess assay relative to control; type: functional; details: RAW264.7, 24 h; in short: as §2
[12] = Antiinflammatory activity in mouse RAW264.7 cells assessed as inhibition of LPS-induced nitric oxide production at 100 uM after 24 hrs by Griess assay relative to control; type: functional; details: RAW264.7, 24 h; in short: as §2
[13] = Antiinflammatory activity in mouse RAW264.7 cells assessed as inhibition of LPS-induced TNFalpha production at 1 uM after 24 hrs by ELISA relative to control; type: functional; details: RAW264.7, 24 h; in short: as §3
[14] = Antiinflammatory activity in mouse RAW264.7 cells assessed as inhibition of LPS-induced TNFalpha production at 10 uM after 24 hrs by ELISA relative to control; type: functional; details: RAW264.7, 24 h; in short: as §3
[15] = Antiinflammatory activity in mouse RAW264.7 cells assessed as inhibition of LPS-induced TNFalpha production at 50 uM after 24 hrs by ELISA relative to control; type: functional; details: RAW264.7, 24 h; in short: as §3
[16] = Antiinflammatory activity in mouse RAW264.7 cells assessed as inhibition of LPS-induced TNFalpha production at 100 uM after 24 hrs by ELISA relative to control; type: functional; details: RAW264.7, 24 h; in short: as §3

| SMILES | IC50 [1] [µM] | IC50 [2] [µM] | IC50 [7] [µM] | IC50 [8] [µM] | Activity [3] [µmol/L] | Activity [4] [µmol/L] | Activity [5] [µmol/L] | Activity [6] [µmol/L] | Activity (Mus musculus) | inhibition at 1 µM [9] [%] | inhibition at 10 µM [10] [%] | inhibition at 50 µM [11] [%] | inhibition at 100 µM [12] [%] | inhibition at 1 µM [13] [%] | inhibition at 10 µM [14] [%] | inhibition at 50 µM [15] [%] | inhibition at 100 µM [16] [%] |
| --- | --- | --- | --- | --- | --- | --- | --- | --- | --- | --- | --- | --- | --- | --- | --- | --- | --- |
| COc1cc([C@@H](O)[C@@H](CO)Oc2ccc([C@@H](OC)[C@H](O)CO)cc2OC)ccc1O | 114 | 12.9 | > 100 | 47.9 | 32.5 | 54.1 | 78.3 | 102 | Non-Toxic | 0.3 | -2.2 | 3.8 | 8.2 | 4.5 | 24.5 | 42.4 | 69.3 |
| COc1cc([C@@H](O)[C@H](CO)Oc2c(OC)cc([C@@H](O)[C@H](O)CO)cc2OC)ccc1O | 114 | 10.7 | > 100 | > 100 | 35.9 | 58.1 | 84.6 | 119 | Non-Toxic | 0.6 | 1.3 | 2.7 | 3.4 | 5.1 | 13.7 | 28.2 | 47 |
| CCO[C@H](c1ccc(O[C@@H](CO)[C@@H](O)c2ccc(O)c(OC)c2)c(OC)c1)[C@@H](CO)c1ccc(O)c(OC)c1 | 79.6 | 7.1 | 66.4 | > 100 | 38.6 | 62.7 | 96.8 | 134 | Non-Toxic | 4.7 | 18.2 | 40.2 | 62.6 | -2.2 | 3.1 | 11.4 | 29.2 |
| COc1cc([C@H](O)[C@@H](CO)Oc2ccc([C@@H](O)[C@H](O)CO)cc2OC)ccc1O | 82.4 | 9.5 | > 100 | 84.4 | 9.4 | 16 | 29.4 | 55.8 | Non-Toxic | -3.6 | 1.1 | 3.1 | 6.3 | 3.9 | 26.2 | 32.3 | 55.6 |
| COc1cc(C2Oc3cc([C@H]4Oc5cc(O)cc(O)c5C(=O)[C@@H]4O)ccc3OC2CO)ccc1O (stereo partly specified) [SILIBININ] |  |  |  | 69.2 |  |  |  |  |  |  |  |  |  | 10.3 | 27 | 47 | 53.8 |
| COc1cc([C@@H](O)[C@@H](CO)Oc2c(OC)cc([C@@H](O)[C@H](O)CO)cc2OC)ccc1O | 138 | 11.8 | > 100 | > 100 | 37.1 | 60 | 89.1 | 127 | Non-Toxic | -3.1 | -1.8 | 1.1 | 2.7 | 2.3 | 14.1 | 23.2 | 45.8 |
| COc1cc([C@H](OC)[C@@H](CO)Oc2ccc([C@@H](O)[C@H](O)CO)cc2OC)ccc1O | 109 | 10.8 | > 100 | 76.1 | 29.9 | 50.5 | 74.1 | 105 | Non-Toxic | -1.3 | -0.5 | 3.2 | 7 | 3.1 | 18.9 | 37.2 | 57.7 |
| CN(C)c1ccc(O)c2c1C[C@H]1C[C@H]3[C@H](N(C)C)C(O)=C(C(N)=O)C(=O)[C@@]3(O)C(O)=C1C2=O [MINOCYCLINE] |  |  | 55.1 |  |  |  |  |  |  | 15.6 | 22.7 | 51.8 | 59.7 |  |  |  |  |

Continued by falling IC50 [1], values first:

| IC50 [1] [µM] | IC50 [2] [µM] | IC50 [7] [µM] | IC50 [8] [µM] | SMILES | Activity [3] [µmol/L] | Activity [4] [µmol/L] | Activity [5] [µmol/L] | Activity [6] [µmol/L] | Activity (Mus musculus) | inhibition at 1 µM [9] [%] | inhibition at 10 µM [10] [%] | inhibition at 50 µM [11] [%] | inhibition at 100 µM [12] [%] | inhibition at 1 µM [13] [%] | inhibition at 10 µM [14] [%] | inhibition at 50 µM [15] [%] | inhibition at 100 µM [16] [%] |
| --- | --- | --- | --- | --- | --- | --- | --- | --- | --- | --- | --- | --- | --- | --- | --- | --- | --- |
| 68.6 | 4.4 | 50.5 | > 100 | COc1cc([C@H](O)[C@@H](CO)Oc2ccc([C@@H](O)[C@@H](CO)c3ccc(O)c(OC)c3)cc2OC)ccc1O | 29.1 | 42.2 | 89.9 | 132 | Non-Toxic | 2.6 | 14.3 | 49.2 | 68.9 | 2.2 | 4.1 | 15.1 | 32.1 |
| 67.2 | 7.8 | 62.9 | > 100 | COc1cc([C@@H](CO)[C@H](OC)c2ccc(O[C@H](CO)[C@@H](O)c3ccc(O)c(OC)c3)c(OC)c2)ccc1O | 45.8 | 73 | 106 | 128 | Non-Toxic | 5.7 | 22.1 | 42.1 | 61.2 | -1.2 | 2.9 | 9.3 | 17.1 |
| 56.8 | 7.9 | 76.3 | > 100 | CCO[C@H](c1ccc(O[C@@H](CO)[C@@H](O)c2ccc(O)c(OC)c2)c(OC)c1)[C@H](CO)c1ccc(O)c(OC)c1 | 33.5 | 65.1 | 108 | 135 | Non-Toxic | 3.7 | 15.5 | 44.1 | 55.1 | 0.4 | -1.9 | 14.2 | 27.7 |
| 43.6 | 5.9 | 97.3 | > 100 | COc1cc([C@@H](O)[C@H](CO)Oc2ccc([C@@H](OC)[C@H](CO)c3ccc(O)c(OC)c3)cc2OC)ccc1O | 60.8 | 89.5 | 121 | 116 | Non-Toxic | 7 | 19.2 | 34.2 | 57.3 | 1.3 | 3.2 | 5.2 | 18.4 |
| 30.2 | 18.2 |  |  | Cc1c(C)c2c(c(C)c1O)CCC(C)(C(=O)O)O2 (stereo unspecified) [TROLOX] | 51.7 | 96.9 | 185 | 172 |  |  |  |  |  |  |  |  |  |
